Molecules are shown by their SMILES. A value given as a limit tells only on which side of the number the result lay.

This is an account of results in ChEMBL document CHEMBL1828623, “Overcoming hERG activity in the discovery of a series of 4-azetidinyl-1-aryl-cyclohexanes as CCR2 antagonists” (Bioorg Med Chem Lett, 2011).

For one experiment, the target named is C-C chemokine receptor type 2 (Homo sapiens, UniProt P41597). As to the kind of experiment: Displacement of [125I]-MCP1 from CCR2 in human THP1 cells after 2 hrs by microplate scintillation and luminescence counting. Format: cell-based, THP-1. In outline: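 They were incubated with 0.5 nM ¹²⁵I-MCP-1 and varying test compound concentrations for 2 h at 30 °C. Cold MCP-1 defined nonspecific binding. Buffer-only blanks were subtracted and values compared with vehicle.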
C-C chemokine receptor type 2, sequence (P41597 whole entry): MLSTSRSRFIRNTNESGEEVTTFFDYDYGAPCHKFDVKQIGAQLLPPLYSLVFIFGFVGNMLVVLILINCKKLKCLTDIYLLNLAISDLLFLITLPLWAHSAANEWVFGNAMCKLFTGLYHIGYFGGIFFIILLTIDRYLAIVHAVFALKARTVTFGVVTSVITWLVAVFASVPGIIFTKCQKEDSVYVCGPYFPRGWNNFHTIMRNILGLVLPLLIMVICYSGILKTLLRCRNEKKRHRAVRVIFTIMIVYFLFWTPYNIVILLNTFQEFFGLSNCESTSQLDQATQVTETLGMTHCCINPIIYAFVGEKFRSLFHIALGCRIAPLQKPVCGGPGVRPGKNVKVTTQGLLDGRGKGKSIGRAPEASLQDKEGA
What is called IC50 is the point on the concentration scale where inhibition reaches its midpoint. High values mean weaker potency in that assay, low ones greater potency in that assay. In the case of `Cc1cccc(C)c1[C@]1(O)CC[C@@H](N2CC(NC(=O)CNC(=O)c3cccc(C(F)(F)F)c3)C2)CC1`, the IC50 is over 25 µM. `O=C(CNC(=O)c1cccc(C(F)(F)F)c1)NC1CN([C@H]2CC[C@](O)(c3cccnc3)CC2)C1` gave a concentration for half-maximal inhibition (IC50) of 0.19 µM. In other words, the sub-micromolar range.

Molecule `O=C(CNC(=O)c1cccc(C(F)(F)F)c1)NC1CN([C@H]2CC[C@](C(=O)O)(c3ccccc3)CC2)C1` yielded a concentration for half-maximal inhibition (IC50) of over 25 µM. Consider `O=C(CNC(=O)c1cccc(C(F)(F)F)c1)NC1CN(C2CCN(c3ccc4c(c3)OCO4)CC2)C1`, for which the IC50 is over 25 µM. The same measure, in the same setting: the value for `N#Cc1cccc([C@]2(O)CC[C@@H](N3CC(NC(=O)CNC(=O)c4cccc(C(F)(F)F)c4)C3)CC2)c1` was 0.41 µM. In turn, `O=C(CNC(=O)c1cccc(C(F)(F)F)c1)NC1CN([C@H]2CC[C@@H](c3ccc4c(c3)OCO4)CC2)C1` came in with a 50% inhibitory concentration (IC50) of 0.005 µM. For the molecule `Nc1ccc([C@H]2CC[C@H](N3CC(NC(=O)CNC(=O)c4cccc(C(F)(F)F)c4)C3)CC2)nc1`, the 50% inhibitory concentration (IC50) was 0.085 µM.

For the molecule `COc1ccc([C@H]2CC[C@H](N3CC(NC(=O)CNC(=O)c4cccc(C(F)(F)F)c4)C3)CC2)cn1`, the IC50 is 0.007 µM. Against the preceding molecule, the IC50 is about 12-fold lower. The same measure, in the same setting: with `O=C(CNC(=O)c1cccc(C(F)(F)F)c1)NC1CN([C@H]2CC[C@](O)(c3ccc4c(c3)OCO4)CC2)C1` the figure was 0.022 µM; with `N[C@]1(c2ccccc2)CC[C@H](N2CC(NC(=O)CNC(=O)c3cccc(C(F)(F)F)c3)C2)CC1`, 0.24 µM. The molecule `O=C(CNC(=O)c1cccc(C(F)(F)F)c1)NC1CN([C@H]2CC[C@H](c3ccc(O)cc3)CC2)C1` returned a half-inhibitory concentration (IC50) of 0.021 µM. `COc1cnccc1[C@H]1CC[C@H](N2CC(NC(=O)CNC(=O)c3cccc(C(F)(F)F)c3)C2)CC1` displayed a half-maximal inhibitory concentration (IC50) of 0.032 µM. Against the preceding molecule, the IC50 is about 1.5-fold higher. On the same count and under the same terms, with `O=C(CNC(=O)c1cccc(C(F)(F)F)c1)NC1CN([C@H]2CC[C@H](c3ccccc3)CC2)C1` the figure was 0.035 µM. `O=C(CNC(=O)c1ccc(C(F)(F)F)cc1)NC1CN([C@H]2CC[C@H](c3ccc4c(c3)OCO4)CC2)C1` registered an IC50 of 1.2 µM. Still for that read-out and setting: the value for `COc1cc([C@H]2CC[C@H](N3CC(NC(=O)CNC(=O)c4cccc(C(F)(F)F)c4)C3)CC2)ccn1` was 0.025 µM; that for `O=C(CNC(=O)c1cccc(C(F)(F)F)c1)NC1CN([C@H]2CC[C@H](c3ccc4[nH]cnc4c3)CC2)C1` was 0.027 µM; that for `O=C(CNC(=O)c1cccc(C(F)(F)F)c1)NC1CN([C@H]2CC[C@H](c3ccc(C(=O)O)cc3)CC2)C1` was 0.07 µM.

Regarding `COc1ccc([C@H]2CC[C@H](N3CC(NC(=O)CNC(=O)c4cccc(C(F)(F)F)c4)C3)CC2)cc1`, the 50% inhibitory concentration (IC50) came to 0.01 µM. This IC50 is about 7-fold lower than that of the molecule before. As to `N#C[C@]1(c2ccccc2)CC[C@H](N2CC(NC(=O)CNC(=O)c3cccc(C(F)(F)F)c3)C2)CC1`, the half-maximal inhibitory concentration (IC50) is over 25 µM. For the molecule `COc1ccc([C@]2(O)CC[C@@H](N3CC(NC(=O)CNC(=O)c4cccc(C(F)(F)F)c4)C3)CC2)cc1`, the IC50 was 0.02 µM. On to `O=C(CNC(=O)c1ccccc1)NC1CN([C@H]2CC[C@H](c3ccc4c(c3)OCO4)CC2)C1`, for which the IC50 came out at 0.39 µM. `O=C(CNC(=O)c1cccc(C(F)(F)F)c1)NC1CN([C@H]2CC[C@](O)(c3ccc4c(c3)OCC4)CC2)C1` gave a concentration for half-maximal inhibition (IC50) of 0.025 µM. Molecule `O=C(CNC(=O)c1cccc(C(F)(F)F)c1)NC1CN([C@H]2CC[C@](O)(c3ccc(F)cc3)CC2)C1` had an IC50 of 0.21 µM. Molecule `O=C(CNC(=O)c1cccc(C(F)(F)F)c1)NC1CN([C@H]2CC[C@](CO)(c3ccccc3)CC2)C1` displayed a half-maximal inhibitory concentration (IC50) of over 25 µM. Same read-out and setting: with `O=C(CNC(=O)c1cccc(C(F)(F)F)c1)NC1CN(C2CCC(c3c[nH]c4ccccc34)CC2)C1` (mixture of isomers) the figure was under 1 µM.

Molecule `O=C(CNC(=O)c1cccc(C(F)(F)F)c1)NC1CN([C@H]2CC[C@H](c3ccc(N4CCCC4)cc3)CC2)C1` had a 50% inhibitory concentration (IC50) of 0.061 µM. For `O=C(CNC(=O)c1cccc(C(F)(F)F)c1)NC1CN([C@H]2CC[C@H](c3ccncc3O)CC2)C1`, the IC50 amounted to 0.052 µM. As to `O=C(CNC(=O)c1cccc(C(F)(F)F)c1)NC1CN([C@H]2CC[C@H](c3ccc4c(c3)OCO4)CC2)C1`, the 50% inhibitory concentration (IC50) amounted to 1.8 µM. `O=C(CNC(=O)c1cccc(C(F)(F)F)c1)NC1CN([C@H]2CC[C@H](c3cccnc3)CC2)C1` gave a 50% inhibitory concentration (IC50) of 0.045 µM. Regarding `O=C(CNC(=O)c1cccc(C(F)(F)F)c1)NC1CN([C@H]2CC[C@H](c3ccc(O)cn3)CC2)C1`, the IC50 is 0.013 µM. This IC50 is about 3.5-fold lower than that of the molecule before.

Consider `O=C(CNC(=O)c1cccc(C(F)(F)F)c1)NC1CN(C2CC=C(c3ccc4c(c3)OCO4)CC2)C1` (stereo not drawn), for which the concentration for half-maximal inhibition (IC50) was 1 µM.

For another experiment, the target named is Voltage-gated inwardly rectifying potassium channel KCNH2 (Homo sapiens, UniProt Q12809). As to the kind of experiment: Displacement of [3H]astemizole from human ERG expressed in HEK293 cells after 1 hr. In general terms: Loss of bound radioactivity is the signal in a displacement assay; it reports binding, not function.
Voltage-gated inwardly rectifying potassium channel KCNH2, sequence (Q12809 whole entry): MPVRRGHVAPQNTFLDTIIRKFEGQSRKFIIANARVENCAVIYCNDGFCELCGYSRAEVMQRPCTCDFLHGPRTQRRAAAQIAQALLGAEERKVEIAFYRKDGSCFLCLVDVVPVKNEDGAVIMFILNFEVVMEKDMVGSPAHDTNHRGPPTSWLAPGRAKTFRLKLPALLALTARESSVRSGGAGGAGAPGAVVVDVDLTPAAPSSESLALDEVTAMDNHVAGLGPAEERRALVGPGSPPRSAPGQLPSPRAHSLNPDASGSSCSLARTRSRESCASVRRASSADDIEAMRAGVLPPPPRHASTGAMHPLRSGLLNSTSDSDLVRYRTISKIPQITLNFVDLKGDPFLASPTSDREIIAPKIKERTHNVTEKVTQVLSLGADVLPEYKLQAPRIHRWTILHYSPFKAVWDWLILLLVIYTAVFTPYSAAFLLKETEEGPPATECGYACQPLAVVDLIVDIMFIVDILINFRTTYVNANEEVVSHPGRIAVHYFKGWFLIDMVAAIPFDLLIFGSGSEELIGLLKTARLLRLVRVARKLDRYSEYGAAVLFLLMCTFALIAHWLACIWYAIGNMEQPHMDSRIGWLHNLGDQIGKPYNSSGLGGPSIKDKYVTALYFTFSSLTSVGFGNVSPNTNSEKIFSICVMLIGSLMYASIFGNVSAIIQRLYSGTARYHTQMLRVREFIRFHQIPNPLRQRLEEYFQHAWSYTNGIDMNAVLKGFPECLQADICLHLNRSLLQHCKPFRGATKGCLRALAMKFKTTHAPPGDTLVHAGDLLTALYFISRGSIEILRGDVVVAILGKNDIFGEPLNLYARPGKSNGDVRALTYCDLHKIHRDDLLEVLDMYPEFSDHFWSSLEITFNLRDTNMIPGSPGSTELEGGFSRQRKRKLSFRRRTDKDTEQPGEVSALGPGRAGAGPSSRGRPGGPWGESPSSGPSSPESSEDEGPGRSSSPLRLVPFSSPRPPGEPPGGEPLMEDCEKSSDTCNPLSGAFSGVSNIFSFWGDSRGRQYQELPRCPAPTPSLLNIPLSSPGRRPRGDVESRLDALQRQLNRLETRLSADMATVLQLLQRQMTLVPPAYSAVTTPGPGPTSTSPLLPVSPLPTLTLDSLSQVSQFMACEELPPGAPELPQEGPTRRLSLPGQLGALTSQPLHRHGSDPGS
In turn, `O=C(CNC(=O)c1ccc(C(F)(F)F)cc1)NC1CN([C@H]2CC[C@H](c3ccc4c(c3)OCO4)CC2)C1` displayed an IC50 of 1.5 µM. Molecule `O=C(CNC(=O)c1cccc(C(F)(F)F)c1)NC1CN(C2CCC(c3c[nH]c4ccccc34)CC2)C1` (mixture of isomers) displayed an IC50 of 2.4 µM.
